Hits are enriched below; roughly 5.7% of the tested compounds scored in any of these assays.
Mdm2-MdmX inh: human Mdm2/MdmX binding inhibition. 3% of 330,000 active. inhibition, % at 8 µM. SaOS-2 split-luciferase Mdm2/MdmX complementation, luminescence. O15151+Q00987;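 active = inhibition of at least 50% at 8 µM in the primary screen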
Target sequence (O15151 whole entry, looked up): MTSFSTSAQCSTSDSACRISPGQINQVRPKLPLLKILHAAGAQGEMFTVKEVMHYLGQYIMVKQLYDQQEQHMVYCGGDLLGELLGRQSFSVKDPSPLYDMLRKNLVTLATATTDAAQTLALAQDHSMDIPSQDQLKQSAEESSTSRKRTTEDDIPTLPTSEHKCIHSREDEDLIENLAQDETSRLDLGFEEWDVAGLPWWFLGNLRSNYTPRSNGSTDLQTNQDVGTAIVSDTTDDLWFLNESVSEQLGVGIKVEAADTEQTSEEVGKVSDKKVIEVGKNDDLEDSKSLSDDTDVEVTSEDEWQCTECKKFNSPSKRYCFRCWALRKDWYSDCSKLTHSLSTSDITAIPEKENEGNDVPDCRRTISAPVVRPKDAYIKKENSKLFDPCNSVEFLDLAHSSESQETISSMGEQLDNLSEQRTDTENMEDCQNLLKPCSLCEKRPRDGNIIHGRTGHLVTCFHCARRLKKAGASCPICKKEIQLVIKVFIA
Target sequence (Q00987 whole entry, looked up): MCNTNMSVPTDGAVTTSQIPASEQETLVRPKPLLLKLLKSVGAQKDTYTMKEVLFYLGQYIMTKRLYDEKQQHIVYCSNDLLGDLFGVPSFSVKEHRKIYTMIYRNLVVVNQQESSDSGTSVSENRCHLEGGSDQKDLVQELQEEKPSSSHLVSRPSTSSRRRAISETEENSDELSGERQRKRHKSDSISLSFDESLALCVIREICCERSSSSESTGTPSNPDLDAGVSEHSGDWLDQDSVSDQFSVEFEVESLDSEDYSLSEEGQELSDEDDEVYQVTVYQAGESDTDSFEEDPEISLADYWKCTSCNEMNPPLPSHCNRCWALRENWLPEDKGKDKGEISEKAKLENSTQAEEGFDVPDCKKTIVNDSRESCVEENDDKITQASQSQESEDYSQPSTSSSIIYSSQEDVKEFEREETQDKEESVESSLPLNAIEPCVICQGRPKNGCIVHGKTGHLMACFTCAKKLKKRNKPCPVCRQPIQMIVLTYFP
SKKanGAS inh: blocks kanamycin growth of S. pyogenes SKKanGAS strain; BacTiter-Glo, 6 h; inhibition, % at 7.5 µM; 1.3% of 300,000 active; AID 1662;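 active = mean replicate score, as percent of positive control median, at least 50; inconclusive = mean below 50 but one replicate at or above 50; inactive = mean and every replicate below 50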;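 note: strain carries kanamycin resistance gene driven by streptokinase promoter and grows in 40 µg/ml kanamycin; loss of luminescence reflects streptokinase promoter inhibition or plain growth inhibition; 0% = median of DMSO wells and 100% = positive control at its reference dose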
CSC inhib: blocks cancer stem cells | cancer stem cell-like cells viability, luminescence | inhibition, % at 7.5 µM | 1.1% of 300,000 active; in the data active = inhibition above about 75%; inconclusive = no clear call, values can overlap the other calls; tested in HMLE shEcad cells
T cruzi inh: blocks replication of Trypanosoma cruzi | T. cruzi beta-gal in NIH3T3, luminescence, 90 h | inhibition, % (no concentration beside the values) | 1.4% of 300,000 active;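 active = mean inhibition across valid replicates above about 55%, limit read from the data; inconclusive = mean below that limit but half or more replicates reach it; inactive = mean below it, under half of replicates reach it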;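 note: signal also drops with host cell toxicity which is not excluded here; 0% = plate median of DMSO wells and 100% = zero luminescence signal; higher percent means less beta-gal luminescence so fewer parasites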
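System: Mouse NIH/3T3 fibroblasts infected with β-gal-expressing T. cruzi Tulahuen C4 | Quantity: NIH/3T3 cells, 5,000 per well | Reagent: 5000 reporter trypomastigotes per well | Dosing: Compound pinned at 50 nL/well, DMSO | Schedule: 3 h host attachment, then at least 90 h co-culture | Detection: GalScreen luminescence, 60 min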
Calb FLC: C. albicans growth modulation with fluconazole. growth inhibition, % (concentration not given with the values). C. albicans CaCi-2 (fluconazole-resistant clinical isolate) + fluconazole, Alamar Blue growth, 48 h. AID 1979. 0.57% of 300,000 active;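 active = growth inhibition above about 58% in most replicates, limit read from the data, passing the limit was not always enough; inconclusive = exactly half the replicates above a set limit; inactive = most replicates below a set limit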;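 note: all wells also contain fluconazole at 8 µg/ml as a sub-toxic cotreatment; 0% = median of DMSO wells and 100% = median of geldanamycin control wells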
Beta cell apopt: blocks beta cell apoptosis; INS-1E cytokine-induced death, ATP luminescence, 48 h; percent of positive-control rescue, neutral wells zero; protection from apoptosis, % (concentration not given with the values); 0.8% of 300,000 active;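 active = Every replicate reaches about 75%, or at least half do and their mean reaches it too, limit read from the data; inconclusive = At least half of replicates reach the limit but their mean does not; inactive = Under half of replicates reach the limit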;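 note: 0% = cytokine-treated negative control wells and 100% = positive control rescue; higher means more ATP so stronger rescue from cytokine killing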
Mdm2 MdmX conf: confirmation of human Mdm2/MdmX interaction inhibitors; AID 489028; inhibition, % at 8 µM; Mdm2-MdmX binding, luminescent assay; shares compounds with Mdm2-MdmX inh; 55% of 10,000 active; in the data active = inhibition above about 40%
Full FLuc ctr: counter-screen for Mdm2/MdmX inhibitors: full-length luciferase. shares compounds with Mdm2-MdmX inh. SaOS-2 full-length luciferase counterscreen, luminescence. inhibition, % at 8 µM. 77% of 6,200 active;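 active = mean inhibition at 8 µM reaching about 37%, which flags the compound as non-specific, limit read from the data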;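 note: p53-null SaOS-2 cells with luciferase driven by a doxycycline-inducible promoter; compound on cells about two nights before reading with doxycycline added after day one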
Starred values were filed as active, the others as inactive; ? = inconclusive; . = no result shown.

SMILES	Mdm2-MdmX inh	SKKanGAS inh	CSC inhib	T cruzi inh	Calb FLC	Beta cell apopt	Mdm2 MdmX conf	Full FLuc ctr
CC(=O)Nc1ccc(CN2CCCC(C(=O)c3cccc(C(F)(F)F)c3)C2)cc1 (stereo not given)	3.1	-0.6	43.2	20.3	-7.1	2.2	.	.
O=C(N/N=C/c1sc(N2CCOCC2)nc1-c1ccccc1)c1cccc(S(=O)(=O)N2CCCC2)c1	79.2*	9.1	26.4	77.3*	87.9*	106.9*	71.8*	40.9*
COc1ccc(OC)c(-c2nnc3n2N=C(c2ccc(OC)c(OC4CCOC4)c2)CS3)c1 (stereo not given)	67.9*	.	44.1	.	.	18.6	63.4*	93.5*
COc1ccc(C2=Nn3c(nnc3-c3ccccc3Cl)SC2)cc1OC1CCOC1 (stereo not given)	62.5*	.	24.9	.	.	6.1	39.6	62.8*
Cc1c(NC(=O)C(C)Oc2ccc(Br)cc2)c(=O)n(-c2ccccc2)n1C (stereo not given)	23.8	.	-20.3	.	.	2.5	.	.
CCN(CC)Cc1c(O)ccc2c1O/C(=C\C=C\c1ccccc1)C2=O	98.3*	-6.8	109.0*	60.4*	14.6	104.6*	71.2*	25.3
CCN(CC)CCC(=O)N1c2ccccc2Sc2ccc(NC(=O)OC)cc21	27.5	-1.3	4.5	46.0	3.3	-12.6	.	.
CC(=O)Nc1ccc(SCC(=O)c2cc(C)n(Cc3cccs3)c2C)cc1	74.5*	3.6	106.0*	10.7	-0.5	0.9	-1.9	.
CCCCNc1c(-c2cccc(-c3ccc(OC)cc3)c2)nc2ccc(C)cn12	99.2*	63.1*	113.6*	54.2	9.0	92.5*	56.5*	66.3*
CCOC(=O)c1[nH]c(C)c(/C(O)=C2\C(=O)C(=O)N(CCCN3CCOCC3)C2c2cccs2)c1C (stereo not given)	49.6	-3.1	51.1	-26.4	28.4	4.2	.	.
Cc1sc2nc(C3CC3)nc(SCC(=O)N3CCc4ccccc4C3)c2c1C	-2.5	24.8	21.0	21.0	-7.0	-10.2	.	.
CCOC(=O)c1cc(-c2ccccc2)sc1NC(=O)CCN1C(=O)c2ccccc2C1=O	-15.9	-7.8	-1.1	6.8	-2.0	3.6	.	.
CCOC(=O)c1cc(-c2ccccc2)sc1NC(=O)COC(=O)c1ccc(Cl)c(S(N)(=O)=O)c1	53.7*	2.4	18.1	18.1	-1.7	4.9	82.3*	87.8*
Cc1cc(NC(=O)CSc2nnc(CNC(=O)c3c(F)cccc3F)o2)no1	4.3	-0.5	7.5	-13.8	0.3	-1.8	.	.
COc1ccc(S(=O)(=O)N(CC(=O)NCC2CCCO2)C2CCCCC2)cc1OC (stereo not given)	11.2	-1.4	-8.9	-16.0	19.3	4.6	.	.
O=C(Nc1ccc(Nc2ccccc2)cc1)c1cc([N+](=O)[O-])ccc1Cl	53.9*	-8.8	77.5*	41.4	9.1	15.6	38.0	.
CCN1CCN(Cc2ccc(NC(=O)c3cc(NC(=O)c4ccc5n[nH]nc5c4)cc(OC)c3)cc2C(F)(F)F)CC1	-20.1	-1.9	-7.2	-19.1	5.2	-2.0	.	.
C=CCNc1nc(N2CCCC2)nc2ccccc12	9.4	-1.3	8.3	27.1	-1.1	14.1	.	.
CC1CCN(CCCNC(=O)c2cc3c(s2)-c2ccccc2OC3)CC1	41.2	-10.4	10.7	13.5	1.6	2.2	.	.
Cc1ccccc1C(=O)N1CCN(c2ccc(NC(=O)CSc3ccc(Cl)cc3)cc2)CC1	60.7*	-1.7	24.8	.	-10.4	9.0	48.9*	41.8*
O=C(/C=C/c1ccccc1Cl)c1cccnc1	13.2	8.7	18.2	-8.4	4.2	-1.9	.	.
O=C(Cc1n[nH]c(=O)c2ccccc12)OCC(=O)c1ccc(F)cc1	18.6	0.9	-9.0	-3.8	-1.2	-1.8	.	.
O=C(Cc1c[nH]c2ccccc12)Nc1nnc(C2CC2)s1	78.5*	8.1	23.6	-3.6	-0.7	2.4	65.2*	84.4*
O=C(/C=C/c1ccccc1Cl)c1ccc(O)cc1	55.2*	0.1	25.3	-10.2	4.2	-3.0	11.7	.
NC(=O)CC[C@H](NC(=O)c1ccc(Cl)cc1)C(=O)NNC(=O)COc1cccc(Br)c1	9.1	.	-11.8	.	.	-1.7	.	.
SMILES	Mdm2-MdmX inh	SKKanGAS inh	CSC inhib	T cruzi inh	Calb FLC	Beta cell apopt	Mdm2 MdmX conf	Full FLuc ctr
Cc1cc(C)c(S(=O)(=O)c2ccccc2)c(OC(=O)c2c(F)cccc2F)n1	-1.8	-16.4	-7.0	-22.0	18.4	-14.4	.	.
C=CCc1cccc(/C=N/NC(=O)CCC(=O)Nc2ccc(C)cc2)c1O	65.1*	6.6	9.2	41.4	-22.2	90.4*	65.2*	52.2*
OC(COC1CCCCC1)CN1CCN(c2ccccc2)CC1 (stereo not given)	3.5	.	7.3	16.1	-46.5	1.5	.	.
COCCN1CCCC(CNCc2cn(C)nc2-c2ccc(Oc3ccccc3)cc2)C1 (stereo not given)	71.3*	2.5	3.3	42.7	-23.0	3.8	60.3*	50.0*
NC1CCCCC1N=Cc1c(O)n(CCc2ccc(F)cc2)c(=O)[nH]c1=O (stereo not given)	.	1.5	.	1.9	4.8	.	.	.
CC1(C)C[C@@H](O)[C@]2(C)CC[C@]3(C)C(=CCC4[C@@]5(C)CC[C@H](O)[C@](C)(CO)C5CC[C@]43C)[C@@H]2C1 (stereo not given in full)	76.8*	.	.	.	.	.	-43.6	.
COc1ccc(C2c3ccc4ccccc4c3Oc3ncn(CCCO)c(=N)c32)cc1OC (stereo not given)	78.3*	-10.1	48.9	10.6	50.9	7.3	70.7*	47.7*
O=C(Cc1nc(-c2ccc([N+](=O)[O-])cc2)cs1)Nc1ccccc1	31.0	-11.5	3.3	30.2	-14.7	9.3	.	.
O=C1CSC(c2cccnc2)N1Cc1ccc(Cl)c(Cl)c1 (stereo not given)	-8.2	2.8	3.4	39.6	0.2	-2.8	.	.
Cc1nn(CCCC(=O)Nc2cc(Oc3ccccc3)cc([N+](=O)[O-])c2)c(C)c1[N+](=O)[O-]	20.0	7.4	24.1	42.8	22.7	7.8	.	.
CCOC1=NN(c2ccc(Cl)cc2)C(=O)/C1=C\N(C)C	-16.3	1.0	-0.6	-3.0	-3.3	-6.4	.	.
COC(=O)CN1C(c2ccccc2)=Nc2ccc(Cl)cc2C1c1ccccc1 (stereo not given)	5.6	-8.8	-1.6	19.2	6.5	2.5	.	.
C=CCc1ccccc1OCC(O)CN1CCN(CCN2C(=O)c3cccc4cccc(c34)C2=O)CC1 (stereo not given)	13.1	13.0	60.2	43.6	54.5	23.8	.	.
CCCCn1c(=O)[nH]c(=O)c2c1nc(-c1ccc(-c3ccc(F)cc3)o1)n2C	73.9*	13.4	-19.1	4.2	5.7	-4.2	9.9	.
Cc1ccccc1-c1nc(CN2CCC(C(=O)NCCC3=CCCCC3)CC2)c(C)o1	57.6*	-4.8	-12.1	27.5	5.0	6.0	33.9	76.5*
CCOc1ccc(S(=O)(=O)N(CC)CC(=O)NCc2cccnc2)cc1C	31.0	4.0	-3.4	-9.2	-4.6	-4.9	.	.
Cc1ccc2[nH]c3c(c2c1)CCCC3NC(=O)CCl (stereo not given)	80.4*	8.2	39.4	-45.8	-0.6	-18.0	30.6	17.5
COc1cc(C(=O)NCC(=O)N2CCN(S(=O)(=O)c3cc(C)ccc3C)CC2)cc(OC)c1OC	53.3*	-2.7	30.7	14.6	2.1	1.5	52.5*	42.2*
